The list is not random: actives were taken first. Their share in the collection is about 1.9%.
NTR1 agonist: agonists of human neurotensin receptor NTR1; NTR1-U2OS beta-arrestin-GFP spot imaging, agonist mode; activation, % at 20 µM; actives 0.17% (n = 330,000);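 active means activation at or above 40% of the spot to cytoplasm intensity ratio, with at least 20 cells analyzed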;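 further: 0% = DMSO without peptide and 100% = 100 nM NTR1 peptide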
MC4R barr agon: activates human MC4R beta-arrestin recruitment | actives 0.98% (n = 360,000) | U2OS MC4R beta-arrestin complementation, luminescence; percent of melanotan II response, DMSO zero | activation, % at 8.9 µM | P32245;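 active means activation above a per-plate cutoff, the mean activation of sample wells on that plate plus 3 SD, cut at about 8% in these data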
TLR4 MyD88 comp: TLR4-MyD88 interaction inhibition in cells. inhibition, % at 8.4 µM. actives 0.18% (n = 200,000). HeLa CL3-4 TLR4/MyD88 BLA complementation, FRET ratio. O00206+Q99836; in the data active means inhibition above about 25%;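 further: 0% = vehicle and 100% = reference inhibitor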
MC4R antag cAMP: human MC4R antagonism in cAMP assay; P32245; MC4R-expressing cells, MTII-stimulated cAMP, LANCE TR-FRET; inhibition, % at 6.5 µM; actives 0.48% (n = 360,000);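 active means inhibition above its plate's cutoff, the mean of tested wells on that plate plus 3 SD, cut at about 29% in these data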;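 further: 0% = Melanotan II alone and 100% = Melanotan II plus saturating MCL0020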
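System: U2OS cells stably expressing human melanocortin 4 receptor (MC4R). Reagent: Melanotan II challenge after compound preincubation. Doses: 6.5 µM. Times: 30-min compound, 1-h challenge, 1-h detection, room temperature. Measured by: TR-FRET with Eu-cAMP and labeled anti-cAMP, 671 nm. Replicates: singlicate.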
TLR9-MyD88 inh: TLR9-MyD88 interaction inhibition; inhibition, % at 4.98 µM; Q9NR96+Q99836; CHO BLA complementation TLR9-MyD88, CCF4 FRET ratio; actives 0.21% (n = 340,000); AID 504734;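 active means inhibition above the mean over all tested compounds plus 3 SD, cut at about 21% in these data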;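 further: 0% = DMSO only wells and 100% = clavulanate BLA inhibitor control wells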
NOD2-RIPK2 inh: NOD2-RIPK2 protein interaction inhibition; inhibition, % at 4.98 µM; actives 0.38% (n = 360,000); CHO BLA complementation NOD2-RIPK2, CCF4 ratio; in the data active means inhibition above about 21%;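 further: 0% = vehicle only and 100% = reference blocker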
Target sequence (O43353 whole entry, looked up): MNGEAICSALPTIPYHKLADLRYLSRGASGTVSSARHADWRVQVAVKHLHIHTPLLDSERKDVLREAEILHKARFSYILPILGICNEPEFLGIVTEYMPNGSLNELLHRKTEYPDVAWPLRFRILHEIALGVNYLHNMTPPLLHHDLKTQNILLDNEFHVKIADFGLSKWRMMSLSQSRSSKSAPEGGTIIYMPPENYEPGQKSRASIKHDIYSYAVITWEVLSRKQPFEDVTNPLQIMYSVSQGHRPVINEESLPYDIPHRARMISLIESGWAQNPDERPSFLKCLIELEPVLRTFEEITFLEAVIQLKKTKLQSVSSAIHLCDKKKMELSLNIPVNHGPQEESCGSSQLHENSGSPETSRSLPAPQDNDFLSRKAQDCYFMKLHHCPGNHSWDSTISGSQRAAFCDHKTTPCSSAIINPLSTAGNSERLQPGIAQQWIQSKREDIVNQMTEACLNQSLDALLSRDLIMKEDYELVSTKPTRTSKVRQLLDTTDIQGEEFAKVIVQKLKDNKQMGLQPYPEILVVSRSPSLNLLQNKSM
NOD2-RIPK2 conf: NOD2-RIPK2 interaction inhibition confirmed; actives 70% (n = 1,200); inhibition, % at 4.98 µM; shares compounds with NOD2-RIPK2 inh; AID 624370; CHO cells, NOD2-RIPK2 BLA complementation, CCF4 FRET;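 active means mean inhibition across replicates above a set limit taken from the earlier primary screen, cut at about 21% in these data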;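 further: 0% = DMSO-only wells and the high end = clavulanate BLA-blocked wells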
NOD2 BLA counter: counter-screen for NOD2-RIPK2 interaction inhibitors: BLA reporter | shares compounds with NOD2-RIPK2 inh | CHO BLA reporter, CCF4 FRET ratio, counterscreen | inhibition, % at 4.98 µM | actives 57% (n = 1,200) | AID 624371;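 active means mean inhibition above the low-control mean inhibition plus three low-control SD, cut at about 11% in these data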;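 further: 0% = DMSO only wells and 100% = clavulanate high control wells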
Numbers without * were called inactive; · = no result given.

SMILES	NTR1 agonist	MC4R barr agon	TLR4 MyD88 comp	MC4R antag cAMP	TLR9-MyD88 inh	NOD2-RIPK2 inh	NOD2-RIPK2 conf	NOD2 BLA counter
Cc1ccc(Cl)cc1NC(=O)c1cnn2c1NC(c1ccco1)CC2C(F)(F)F (stereo not drawn)	7.1	0.3	3.5	7.5	3.5	5.1	·	·
N#CCNC(=O)C1CC(=O)N(CCc2ccc(F)cc2)C1 (stereo not drawn)	0.1	-0.2	·	7.8	3.8	-8.1	·	·
O=C(NCc1nc(-c2ccccc2)no1)Nc1ccc(F)cc1	-2.0	-0.7	1.1	-1.2	8.1	-10.8	·	·
CCC(=O)c1ccc(OCC(=O)N2CCN(c3ccccn3)CC2)cc1	2.1	-1.4	·	0.6	6.9	27.8*	-1.0	4.5
CC(C(=O)N1CCN(c2ccc([N+](=O)[O-])cc2)CC1)N1C(=O)C2CC=CCC2C1=O (stereo not drawn)	-0.7	-4.3	8.9	4.7	2.3	0.1	·	·
CN(Cc1cccs1)C(=O)CCc1c[nH]c2ccccc12	0.5	-4.3	-6.3	3.7	-1.7	2.8	·	·
Cc1noc(C)c1S(=O)(=O)N1CCCCC1c1cc(C(=O)Nc2cccc3c2CCCC3)no1 (stereo not drawn)	·	-0.7	·	6.9	·	-2.6	·	·
O=C(Nc1ccc2ccccc2c1)C(c1ccccc1F)n1c(=O)c(-c2cc3ccccc3[nH]2)nc2ccccc21 (stereo not drawn)	·	·	·	·	·	44.9*	41.8*	66.7*
Cc1sc(NC(=O)c2cccc(N3C(=O)CCC3=O)c2)nc1-c1ccccc1	0.9	-4.0	·	11.8	3.4	0.6	·	·
COc1cccc(NC(=O)CN(C)C(=O)c2cc(S(=O)(=O)Nc3ccccc3OC)ccc2C)c1	·	-0.1	·	4.9	3.6	-2.5	·	·
O=C(Cc1cccc(NC(=O)C2CCCN(C(=O)CCc3ccccc3)C2)c1)Nc1ccc(C(=O)N2CCCCC2)cc1 (stereo not drawn)	·	1.0	·	8.2	0.9	0.5	·	·
CC(C)c1ccc2c(c1)C1(NN=C(c3ccccc3)S1)C(=O)N2 (stereo not drawn)	5.7	1.8	12.3	6.0	13.3	25.6*	6.0	9.3
Cc1ccc(/C=N/Nc2ccnc3cc(Cl)ccc23)c(C)c1	7.2	4.3	-11.2	8.3	18.7	21.2*	30.5*	41.8*
O=C(Nc1ccc2c(c1)OCCO2)C(c1ccccc1)n1c(=O)c(-c2cc3ccccc3[nH]2)nc2ccccc21 (stereo not drawn)	·	·	·	·	·	48.2*	40.9*	63.6*
O=c1cc(C(F)(F)F)oc2c1ccc1ccccc12	-0.1	-0.6	4.8	-5.4	0.8	-12.4	·	·
COc1ccc(/C=C2/Sc3ccc(C(=O)NCCN4CCCCCC4)cc3NC2=O)cc1	23.9	7.3	·	-1.8	2.2	23.6*	16.9	9.6
COc1ccc(/C=N/NC(=O)c2ccc(NC(C)=O)cc2)cc1COc1ccc(F)cc1F	-1.1	-1.2	·	2.8	30.2*	24.9*	6.2	8.2
CC(C)[C@@H]1CN=C(N)N1C[C@@H]1CCCN1C[C@H](C)N1C[C@@H](Cc2ccccc2)N(CCc2ccc(Cl)c(Cl)c2)C1=N	0.7	5.0	·	11.9	-14.3	4.3	·	·
CCCCn1c(=O)[nH]c2nc3cc(N)ccc3nc2c1=O	·	-0.9	11.0	-28.6	19.1	26.2*	31.1*	36.8*
CCC(=O)N(Cc1ccco1)c1nc(-c2ccc(OC)cc2)cs1	1.9	6.5	13.7	-11.2	-0.8	1.4	·	·
COc1ccc(NC(=O)C(c2ccccc2F)n2c(=O)c(-c3cc4ccccc4[nH]3)nc3ccccc32)cc1 (stereo not drawn)	·	·	·	·	·	50.3*	46.6*	68.5*
CC1CCN(Cc2cc(=O)oc3cc(O)c(Cl)cc23)CC1	0.6	2.4	·	13.6	6.7	31.1*	32.5*	49.5*
CC(=O)c1nn(-c2ccccc2)cc1C(=O)c1ccc(Br)cc1	-1.0	7.0	-3.4	0.0	0.5	4.1	·	·
COc1cc(NC(=O)c2cc(-c3ccccc3)nc3c2cnn3C(C)C)cc(OC)c1OC	11.7	-0.2	·	18.8	2.2	-4.5	·	·
COc1ccc(-n2sc3ccc(F)cc3c2=O)cc1	0.2	-4.3	·	9.2	15.9	39.8*	40.1*	2.3
SMILES	NTR1 agonist	MC4R barr agon	TLR4 MyD88 comp	MC4R antag cAMP	TLR9-MyD88 inh	NOD2-RIPK2 inh	NOD2-RIPK2 conf	NOD2 BLA counter
COc1ccc(NC(=O)C(c2ccccc2)n2c(=O)c(-c3cc4ccccc4[nH]3)nc3ccccc32)cc1 (stereo not drawn)	·	·	·	·	·	46.8*	42.3*	65.2*
Nc1ccc2nc3c(=O)n(CCc4ccccc4)c(=O)[nH]c3nc2c1	0.1	1.0	·	-20.1	·	37.5*	36.1*	35.1*
CCc1ccc2c(c1)C1(NN=C(c3ccc(C)cc3)S1)C(=O)N2 (stereo not drawn)	0.9	0.7	11.6	-5.5	18.9	24.6*	4.9	7.0
O=C(Cn1ncn2c(cc3ccccc32)c1=O)NCCc1cccs1	0.6	-1.9	·	3.5	12.1	-7.2	·	·
Cc1cccc(NC(=O)CNC(=O)c2ccc3c(c2)OCO3)n1	0.2	-1.1	·	10.8	-0.7	37.6*	-6.4	2.1
COc1ccc(-n2sc3ccccc3c2=O)cc1	·	-1.8	·	-8.1	0.4	25.8*	44.2*	7.3
CC[C@H]1CN2CCc3cc(OC)c(OC)cc3C2C[C@@H]1C[C@H]1NCCc2cc(OC)c(OC)cc21 (stereo partly drawn)	19.6	-1.2	·	4.8	2.5	22.6*	27.4*	-7.8
Cc1cc(F)ccc1C(O)c1ncc(-c2cccc(F)c2)[nH]1 (stereo not drawn)	·	-1.9	·	1.2	·	-4.3	·	·
CCCCCNC(=O)C(c1cccc2ccccc12)n1c(=O)c(-c2cc3ccccc3[nH]2)nc2ccccc21 (stereo not drawn)	·	·	·	·	·	41.7*	36.4*	63.7*
O=C(NCCCO)/C(=C/c1ccc(-c2cccc([N+](=O)[O-])c2)o1)NC(=O)c1ccccc1	0.7	-2.4	-5.3	-10.8	5.6	6.8	·	·
CCOC(=O)c1nc(C)nc(Sc2n[nH]c(-c3cc(Cl)cc(Cl)c3)n2)c1C	1.2	1.3	·	0.6	-4.1	-2.7	·	·

High-throughput results: PubChem, several laboratories
